Columns and labels:
[1] = biological target: Bovine serum albumin (BSA)-glucose model (Bos taurus, UniProt P02769); assay: In vitro anti-glycation assay, BSA-glucose model; type: biochemical; conditions: for inhibition at 100 ppm / inhibition at 200 ppm / inhibition at 400 ppm / inhibition at 600 ppm / inhibition at 800 ppm / inhibition at 1000 ppm: read-out: % age antiglycation inhibition
In short: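 Glycation is read by measuring the fluorescence of glycated products on a spectrofluorometer.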

α-amylase = assay: α-Amylase inhibition assay; type: biochemical; conditions: for IC50: read-out: IC50 ± SEM, α-amylase inhibition
[2] = DPPH radical scavenging assay; conditions: for IC50: read-out: IC50 (mM ± SEM), DPPH scavenged by 50%; for percentage antioxidant potential: at tested concentrations, IC50 not calculated
In short: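 Radical scavenging of DPPH by the test compound, with ascorbic acid as the reference.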

Bovine serum albumin (BSA)-glucose model, sequence (P02769 25-607): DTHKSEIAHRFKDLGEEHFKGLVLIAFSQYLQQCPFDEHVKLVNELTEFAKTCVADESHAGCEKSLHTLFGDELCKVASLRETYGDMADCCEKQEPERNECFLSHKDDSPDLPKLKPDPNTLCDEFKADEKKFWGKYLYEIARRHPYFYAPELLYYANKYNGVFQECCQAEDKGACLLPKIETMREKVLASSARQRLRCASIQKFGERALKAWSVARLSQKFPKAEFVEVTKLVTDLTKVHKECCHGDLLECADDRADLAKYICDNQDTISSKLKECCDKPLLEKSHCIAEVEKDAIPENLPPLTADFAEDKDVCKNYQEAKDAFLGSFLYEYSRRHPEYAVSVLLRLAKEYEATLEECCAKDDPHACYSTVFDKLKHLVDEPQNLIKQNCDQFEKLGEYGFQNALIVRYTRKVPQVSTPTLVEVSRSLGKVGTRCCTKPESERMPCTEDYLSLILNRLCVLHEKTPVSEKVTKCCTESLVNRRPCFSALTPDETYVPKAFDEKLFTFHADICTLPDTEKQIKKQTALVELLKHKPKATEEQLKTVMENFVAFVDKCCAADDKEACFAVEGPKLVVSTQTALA

SMILES	inhibition at 100 ppm [1] [%]	inhibition at 200 ppm [1] [%]	inhibition at 400 ppm [1] [%]	inhibition at 600 ppm [1] [%]	inhibition at 800 ppm [1] [%]	inhibition at 1000 ppm [1] [%]	% age α-amylase inhibition (α-amylase; 1 μM) [%]	% age α-amylase inhibition (α-amylase; 5 μM) [%]	% age α-amylase inhibition (α-amylase; 10 μM) [%]	IC50 (α-amylase) [µM]	% age antioxidant potential ([2]; 3 mM) [%]	% age antioxidant potential ([2]; 6 mM) [%]	% age antioxidant potential ([2]; 9 mM) [%]	% age antioxidant potential ([2]; 12 mM) [%]	% age antioxidant potential ([2]; 15 mM) [%]	IC50 [2] [mM]	percentage antioxidant potential [2]	IC50 [1] [µM]
COc1cc(Br)c(C=NNc2nc(-c3ccc(F)cc3)cs2)cc1OC [3a, 2-(2-(2-Bromo-4,5-dimethoxybenzylidene)hydrazinyl)-4-(4-fluorophenyl)thiazole]	80.9	82.1	84.8	85.9	87	89.9	35.96	51.11	69.11	6.41 ± 0.09	0.00	18.82	32.72	47.58	67.95	12.39 ± 0.1	–	–
Cc1ccc(C=NNc2nc(-c3ccc(F)cc3)cs2)c(Br)c1 [3b, 2-(2-(2-Bromo-4-methylbenzylidene)hydrazinyl)-4-(4-fluorophenyl)thiazole]	81.2	84.6	85.2	86.2	86.8	87.5	31.95	51.54	62.71	6.87 ± 0.01	8.77	23.69	36.38	53.65	69.82	11.3 ± 0.14	–	–
CC(CCc1ccccc1)=NNc1nc(-c2ccc(F)cc2)cs1 [3c, 4-(4-Fluorophenyl)-2-(2-(4-phenylbutan-2-ylidene)hydrazinyl)thiazole]	67.6	68.9	69.7	75.7	77.9	81.6	30.03	45.41	58.12	7.52 ± 0.05	0.00	11.13	34.28	57.51	73.34	11.4 ± 0.12	–	–
Fc1ccc(-c2csc(NN=Cc3ccc(C(F)(F)F)cc3)n2)cc1 [3d, 4-(4-Fluorophenyl)-2-(2-(4-(trifluoromethyl)benzylidene)hydrazinyl)thiazole]	87.4	87.9	89	89.5	90.9	92.3	36.97	49.93	62.35	6.92 ± 0.12	23.48	34.45	45.32	56.39	63.78	10.68 ± 0.08	–	–
Cc1ccc(C=NNc2nc(-c3ccc(F)cc3)cs2)o1 [3e, 4-(4-Fluorophenyl)-2-(2-((5-methylfuran-2-yl)methylene)hydrazinyl)thiazole]	68.7	69.7	70.7	71.8	72.8	73.7	30.06	41.20	57.45	7.77 ± 0.01	0.00	8.26	19.32	44.74	49.04	–	less than 50%	–
CC(=NNc1nc(-c2ccc(F)cc2)cs1)c1cccc(Br)c1 [3f, 2-(2-(1-(3-Bromophenyl)ethylidene)hydrazinyl)-4-(4-fluorophenyl)thiazole]	84.1	86.7	87.3	88	90.4	91.3	34.92	51.68	62.28	6.88 ± 0.16	0.00	0.00	19.48	28.70	40.73	–	less than 50%	–
CC(=NNc1nc(-c2ccc(F)cc2)cs1)c1ccc(F)cc1 [3g, 4-(4-Fluorophenyl)-2-(2-(1-(4-fluorophenyl)ethylidene)hydrazinyl)thiazole]	24.3	34.6	48.8	54.3	66.6	74.6	38.00	49.56	62.75	6.9 ± 0.23	0.00	0.00	0.00	0.00	8.45	–	less than 50%	1770
Oc1ccc(Cl)cc1C=NNc1nc(-c2ccc(F)cc2)cs1 [3h, 4-Chloro-2-((2-(4-(4-fluorophenyl)thiazol-2-yl)hydrazinylidene)methyl)phenol]	50.9	56.5	65.5	68.4	69	70.7	55.89	69.05	82.47	5.14 ± 0.03	0.00	0.00	0.00	8.78	23.25	–	less than 50%	–
Fc1ccc(-c2csc(NN=Cc3cccc(C(F)(F)F)c3)n2)cc1 [3i, 4-(4-Fluorophenyl)-2-(2-(3-(trifluoromethyl)benzylidene)hydrazinyl)thiazole]	88	88.5	89.1	90	91.2	92.2	38.90	51.09	64.58	6.7 ± 0.08	0.00	8.64	18.87	32.26	46.53	–	less than 50%	–
CCOc1ccccc1C=NNc1nc(-c2ccc(F)cc2)cs1 [3j, 2-(2-(2-Ethoxybenzylidene)hydrazinyl)-4-(4-fluorophenyl)thiazole]	52.3	61.5	66.5	70.3	76.2	79.2	29.58	42.23	54.03	8.07 ± 0.12	18.18	45.90	62.07	75.45	78.51	8.33 ± 0.08	–	–
Fc1ccc(-c2csc(NN=Cc3ccccc3C(F)(F)F)n2)cc1 [3k, 4-(4-Fluorophenyl)-2-(2-(2-(trifluoromethyl)benzylidene)hydrazinyl)thiazole]	87.4	87.9	88.8	89.2	90	91.6	47.84	57.72	70.90	6.03 ± 0.04	0.00	14.08	21.05	30.92	48.28	–	less than 50%	–
COc1c(F)cccc1C=NNc1nc(-c2ccc(F)cc2)cs1 [3l, 2-(2-(3-Fluoro-2-methoxybenzylidene)hydrazinyl)-4-(4-fluorophenyl)thiazole]	79.9	81.8	83	84.6	86.2	87.1	37.06	49.08	61.72	7 ± 0.13	0.00	15.62	32.06	46.14	65.18	12.94 ± 0.01	–	–
C[C@H]1O[C@H](O[C@H]2[C@H](O)[C@@H](O)[C@@H](O[C@H]3[C@H](O)[C@@H](O)C(O)O[C@@H]3CO)O[C@@H]2CO)[C@H](O)[C@@H](O)[C@@H]1N[C@H]1C=C(CO)[C@@H](O)[C@H](O)[C@H]1O (stereo partly shown) [acarbose, reference compound]	–	–	–	–	–	–	53.42	66.81	74.77	–	–	–	–	–	–	–	–	–
O=C1O[C@H]([C@@H](O)CO)C(O)=C1O [ascorbic acid, reference compound]	–	–	–	–	–	–	–	–	–	–	52.34	61.01	74.41	81.85	84.92	7.18 ± 0.01	–	–
